Measurements from ChEMBL document CHEMBL1125418, “Antimycobacterial activity of a series of pyrazinoic acid esters” (1992).
Converted amounts (≈) assume the structure as drawn.

Key:
Assay type in all cases: functional
[1] = tested on: Mycobacterium tuberculosis variant bovis; experiment: In vitro activity against Mycobacterium. tuberculosis (strain type-ATCC 27289).at pH 5.8
Summary of the method: (§1)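 Middlebrook 7H10 agar plus 10% OADC at pH 5.8 in compartmented plates, with serial twofold dilutions from 200 to 3.12 µg/mL. Plates were prepared 24–48 h before use and stored at 4 °C. A drug-free compartment was included per isolate. Incubation was 37 °C for 4 weeks. MIC was the lowest level producing 99% (2 log) inhibition of growth.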

[2] = tested on: Mycobacterium tuberculosis variant bovis; experiment: In vitro activity against Mycobacterium. tuberculosis (strain type-ATCC 27289).at pH 6.6
Summary of the method: (§2)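 Twofold serial dilutions (200–3.12 µg/mL) in 7H10 agar with 10% OADC enrichment at pH 6.6, in compartmented plates. Plates were stored at 4 °C and used within 24–48 h. A no-drug compartment served as control for each isolate. Plates were incubated for 4 weeks at 37 °C. MIC was the lowest concentration giving 99% (2 log) growth inhibition.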

[3] = tested on: Mycobacterium tuberculosis variant bovis; experiment: In vitro activity against Mycobacterium. tuberculosis (strain type-ATCC 27289)at pH 5.8.; summary of the method: as §1
[4] = tested on: Mycobacterium tuberculosis variant bovis; experiment: In vitro inhibitory activity against Mycobacterium tuberculosis (strain type-ATCC 27289). at pH 5.8; summary of the method: as §1
[5] = tested on: Mycobacterium tuberculosis variant bovis; experiment: In vitro inhibitory activity against Mycobacterium tuberculosis (strain type-ATCC 27289). at pH 6.6; summary of the method: as §2
[6] = tested on: Mycobacterium tuberculosis variant bovis; experiment: In vitro activity against Mycobacterium. tuberculosis (strain type-ATCC 27289). at pH 6.6; summary of the method: as §2
[7] = tested on: Mycobacterium tuberculosis variant bovis; experiment: In vitro activity against Mycobacterium. tuberculosis (strain type-ATCC 27289)at pH 6.6; summary of the method: as §2
[8] = tested on: Mycobacterium tuberculosis variant bovis; experiment: In vitro inhibitory activity against Mycobacterium. tuberculosis (strain type-ATCC 27289).at pH 5.8; summary of the method: as §1
[9] = tested on: Mycobacterium tuberculosis variant bovis; experiment: In vitro inhibitory activity against Mycobacterium. tuberculosis (strain type-ATCC 27289).at pH 6.6; summary of the method: as §2
[10] = tested on: Mycobacterium tuberculosis variant bovis; experiment: In vitro inhibitory activity against Mycobacterium tuberculosis (strain type-ATCC 27289) at pH 5.8.; summary of the method: as §1

Structure (SMILES) | MIC [1] | MIC [2] | also measured
CC(C)(C)c1ccc(OC(=O)c2cnccn2)cc1 | 25 µg/mL (≈ 97.5 µM) | 200 µg/mL (≈ 780 µM) | 
O=C(OCCCl)c1cnccn1 |  |  | MIC [3]: 6.25 µg/mL (≈ 33.5 µM)
CN(C)CCOC(=O)c1cnccn1 |  |  | MIC [4]: 12.5 µg/mL (≈ 64 µM); MIC [5]: 200 µg/mL (≈ 1020 µM)
O=C(OCC(F)(F)F)c1cnccn1 | 25 µg/mL (≈ 121 µM) |  | MIC [6]: > 200 µg/mL
Cc1ccc(OC(=O)c2cnccn2)cc1 | 6.25 µg/mL (≈ 29.2 µM) | 50 µg/mL (≈ 233 µM) | 
O=C(Oc1ccc([N+](=O)[O-])cc1)c1cnccn1 | 3.12 µg/mL (≈ 12.7 µM) | 100 µg/mL (≈ 408 µM) | 
CCCOC(=O)c1cnccn1 | 6.25 µg/mL (≈ 37.6 µM) | 25 µg/mL (≈ 150 µM) | 
O=C(Oc1c(F)c(F)c(F)c(F)c1F)c1cnccn1 | 12.5 µg/mL (≈ 43.1 µM) |  | MIC [7]: 100 µg/mL (≈ 345 µM)
C=CCOC(=O)c1cnccn1 | < 3.12 µg/mL | 200 µg/mL (≈ 1220 µM) | 
O=C(Oc1ccc(-c2ccccc2)cc1)c1cnccn1 | 25 µg/mL (≈ 90.5 µM) | 100 µg/mL (≈ 362 µM) | 
O=C(OCCBr)c1cnccn1 |  | > 200 µg/mL | 
O=C(OC(C(F)(F)F)C(F)(F)F)c1cnccn1 | > 200 µg/mL |  | 
NC(=O)c1cnccn1 [PYRAZINAMIDE] |  |  | MIC [8]: > 200 µg/mL; MIC [9]: > 200 µg/mL
O=C(O)c1cnccn1 [PYRAZINOIC ACID] |  |  | MIC [10]: 100 µg/mL (≈ 806 µM); MIC [5]: > 200 µg/mL
